Assay results as given in ChEMBL document CHEMBL1955737, “Diarylpyrimidine-dihydrobenzyloxopyrimidine hybrids: new, wide-spectrum anti-HIV-1 agents active at (sub)-nanomolar level” (J Med Chem, 2011).

Tests used:
[1] = Selectivity index, ratio of CC50 for human MT4 cells to EC50 for HIV 1 NL4-3; type: toxicity, cell-based; conditions: read-out: Ratio CC50/EC50
Outline: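 CC50 from mock-infected MT-4 cells and EC50 against HIV-1 NL4-3 in infected MT-4 cells, both by day-5 MTT viability read-out; index computed as CC50/EC50(NL4-3); means of at least two experiments.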

[2] = test system: Human immunodeficiency virus 1; assay: Ratio of ID50 for HIV 1 reverse transcriptase Y188L mutant to ID50 for wild type HIV 1 NL4-3 reverse transcriptase
Outline: (§1)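 Recombinant HIV-1 RT (wild type or K103N, L100I, Y181I or Y188L), purified to >95%, at 2-4 nM. RNA-dependent DNA polymerase assay with 0.5 μg poly(rA)/oligo(dT) 10:1 (0.3 μM 3'-OH ends) and 10 μM [3H]dTTP in 8% final DMSO. Initial velocities were taken from aliquots sampled every 2 min. […] The ratio is mutant ID50 over wild-type ID50. Means of at least three experiments.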

[3] = test system: Human immunodeficiency virus 1; assay: Ratio of ID50 for HIV 1 reverse transcriptase Y181I mutant to ID50 for wild type HIV 1 NL4-3 reverse transcriptase; outline: as §1
[4] = test system: Human immunodeficiency virus 1; assay: Ratio of ID50 for HIV 1 reverse transcriptase L100I mutant to ID50 for wild type HIV 1 NL4-3 reverse transcriptase; outline: as §1
[5] = test system: Human immunodeficiency virus 1; assay: Ratio of ID50 for HIV 1 reverse transcriptase K103N mutant to ID50 for wild type HIV 1 NL4-3 reverse transcriptase; outline: as §1
[6] = test system: Human immunodeficiency virus 1; assay: Antiviral activity against wild type HIV 1 NL4-3 infected in human MT4 cells assessed as inhibition of virus-induced cytopathic effect after 5 days by MTT assay; type: functional, organism-based; conditions: Human immunodeficiency virus 1, NL4-3, MT4, 120 h
[7] = Cytotoxicity against human MT4 cells assessed as cell viability by MTT assay; type: cell-based
[8] = test system: Human immunodeficiency virus 1; assay: Antiviral activity against HIV 1 harboring reverse transcriptase K103N mutant infected in human MT4 cells assessed as inhibition of virus-induced cytopathic effect after 5 days by MTT assay; type: functional, organism-based; conditions: Human immunodeficiency virus 1, MT4, 120 h
[9] = test system: Human immunodeficiency virus 1; assay: Antiviral activity against HIV 1 harboring reverse transcriptase Y181C mutant infected in human MT4 cells assessed as inhibition of virus-induced cytopathic effect after 5 days by MTT assay; type: functional, organism-based; conditions: Human immunodeficiency virus 1, MT4, 120 h
Outline: (§2)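 MT-4 cells (NIH AIDS Reagent Program) infected with the mutant HIV-1 strain in the presence of a range of drug concentrations. Mutant strains were from the MRC Centralised Facility for AIDS Reagents; IRLL98 carries K101Q, Y181C and G190A. Viable cells were counted by MTT colorimetry at day 5 post-infection. […] Values are means of at least two experiments.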

[10] = test system: Human immunodeficiency virus 1; assay: Antiviral activity against HIV 1 harboring reverse transcriptase Y188L mutant infected in human MT4 cells assessed as inhibition of virus-induced cytopathic effect after 5 days by MTT assay; type: functional, organism-based; conditions: Human immunodeficiency virus 1, MT4, 120 h
[11] = test system: Human immunodeficiency virus 1; assay: Resistance ratio of EC50 for HIV 1 harboring reverse transcriptase K103N mutant infected in human MT4 cells to EC50 for wild type HIV 1 NL4-3 infected in human MT4 cells; type: functional
Outline: (§3)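 Fold change is the EC50 against the mutant strain (K103N, Y181C, Y188L or IRLL98) divided by the EC50 against wild-type NL4-3. Both EC50s come from MT-4 cells infected in the presence of a range of drug concentrations, with MTT viability read at day 5. Values are means of at least two experiments.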

[12] = test system: Human immunodeficiency virus 1; assay: Resistance ratio of EC50 for HIV 1 harboring reverse transcriptase Y181C mutant infected in human MT4 cells to EC50 for wild type HIV 1 NL4-3 infected in human MT4 cells; type: functional; outline: as §3
[13] = test system: Human immunodeficiency virus type 1 reverse transcriptase (Human immunodeficiency virus 1), Q72547 [L100I]
[14] = test system: Human immunodeficiency virus type 1 reverse transcriptase (Human immunodeficiency virus 1), Q72547 [K103N]
[15] = test system: Human immunodeficiency virus type 1 reverse transcriptase (Human immunodeficiency virus 1), Q72547 [Y181I]
[16] = molecular target: Human immunodeficiency virus type 1 reverse transcriptase (Human immunodeficiency virus 1) (UniProt Q72547)
[17] = test system: Human immunodeficiency virus 1; assay: Antiviral activity against multidrug-resistant HIV 1 IRLL98 harboring reverse transcriptase K101Q/Y181C/G190a mutant infected in human MT4 cells assessed as virus-induced cytopathic effect after 5 days by MTT assay; type: functional, organism-based; conditions: Human immunodeficiency virus 1, IRLL98, MT4, 120 h; outline: as §2
[18] = test system: Human immunodeficiency virus 1; assay: Resistance ratio of EC50 for HIV 1 harboring reverse transcriptase Y188L mutant infected in human MT4 cells to EC50 for wild type HIV 1 NL4-3 infected in human MT4 cells; type: functional; outline: as §3
[19] = test system: Human immunodeficiency virus 1; assay: Ratio of efavirenz EC50 to compound EC50 for wild type HIV 1 NL4-3 infected in human MT4 cells; type: functional
[20] = Ratio of TMC120 CC50 to compound CC50 for human MT4 cells; type: ADME, cell-based
[21] = test system: MT4; assay: Ratio of MC1220 CC50 to compound CC50 for human MT4 cells; type: ADME, cell-based

Structure (SMILES) | selectivity ratio [1] | Ratio [2] | Ratio [3] | Ratio [4] | Ratio [5] | EC50 [6] [nM] | CC50 [7] [nM] | EC50 [8] [nM] | EC50 [9] [nM] | EC50 [10] [nM] | Ratio EC50 [11] | Ratio EC50 [12] | ID50 [13] [nM] | ID50 [14] [nM] | ID50 [15] [nM] | ID50 [16] [nM] | Ratio EC50 [18] | further results
N#Cc1ccc(Nc2nc(Cc3c(F)cccc3F)cc(=O)[nH]2)cc1 | > 7.3 | 1550 | 70000 | 2000 | 3250 | 344 | > 2500 | 290 | 344 | > 2500 | 0.8 | 1 | 1600 | 2600 | 56000 | 0.8 | – | –
Cc1cc(C)c(Nc2ccnc(Nc3ccc(C#N)cc3)n2)c(C)c1 [DAPIVIRINE] | – | – | – | – | – | 0.03 | 3040 | 1.2 | 1.2 | – | – | – | – | 100 | > 1000 | 7 | – | EC50 [17]: 0.3 nM
CC(c1ccnc(Nc2ccc(C#N)cc2)n1)c1c(F)cccc1F (stereo not given) | 75000 | 85 | 656 | 74 | 28 | 0.5 | 37500 | 27.3 | 44.3 | 100 | 55 | 89 | 664 | 248 | 5910 | 9 | 200 | –
CC(c1cc(N)nc(Nc2ccc(C#N)cc2)n1)c1c(F)cccc1F (stereo not given) | 154000 | 147 | 1010 | 69 | 10 | 0.3 | 46100 | 8.2 | 44.7 | 66.6 | 27 | 149 | 765 | 109 | 11100 | 11 | 222 | Ratio EC50 [19]: >10; selectivity ratio [20]: > 10; Ratio [21]: 2.5
Cc1cnc(Nc2ccc(C#N)cc2)nc1Cc1c(F)cccc1F | > 22500 | – | – | 329 | 29 | 3.3 | > 74300 | 88.3 | 358 | 1020 | 27 | 108 | 2960 | 262 | > 80000 | 9 | 308 | –
Cc1cnc(Nc2ccc(C#N)cc2)nc1C(C)c1c(F)cccc1F (stereo not given) | 119000 | 43 | 725 | 19 | 22 | 0.6 | 71400 | 51.9 | 42.5 | 31.4 | 86 | 71 | 128 | 154 | 5000 | 6.9 | 52 | –
N#Cc1ccc(Nc2nc(Cl)cc(Cc3c(F)cccc3F)n2)cc1 | > 209 | – | – | – | 74 | 13.4 | > 2800 | 171 | 561 | 1400 | 13 | 42 | – | 4360 | > 80000 | 59 | 105 | –
Cc1c(Cl)nc(Nc2ccc(C#N)cc2)nc1Cc1c(F)cccc1F | > 125 | 371 | – | – | 26 | 21.6 | > 2700 | 739 | 2540 | > 2700 | 23 | 80 | – | 445 | > 40000 | 17 | – | –
Cc1c(N)nc(Nc2ccc(C#N)cc2)nc1Cc1c(F)cccc1F | 230000 | 315 | 2010 | 55 | 8 | 0.2 | 45900 | 8.2 | 70.3 | 151 | 41 | 352 | 603 | 90 | 22100 | 11 | 756 | Ratio EC50 [19]: >10; selectivity ratio [20]: > 10; Ratio [21]: 2.5
CC(c1cc(Cl)nc(Nc2ccc(C#N)cc2)n1)c1c(F)cccc1F (stereo not given) | > 1800 | 237 | 2380 | – | 24 | 1.5 | > 2700 | 51.2 | 154 | 836 | 34 | 102 | – | 286 | 28600 | 12 | 557 | –
Cc1ccnc2c1NC(=O)c1cccnc1N2C1CC1 [NEVIRAPINE] | – | – | – | – | – | – | 7510 | 6120 | > 7510 | > 7510 | – | – | – | – | 35000 | – | – | EC50 [17]: > 18800 nM
Cc1c(Cc2c(F)cccc2F)nc(Nc2ccc(C#N)cc2)[nH]c1=O | > 11.6 | – | – | – | 107 | 244 | > 2840 | 1390 | > 2840 | > 2840 | 6 | – | – | 21400 | > 80000 | 200 | – | –
Cc1c(C(C)c2c(F)cccc2F)nc(N(C)C)[nH]c1=O (stereo not given) | – | 5 | 40 | 10 | 5 | – | > 17000 | – | – | – | – | – | 1000 | 500 | 4000 | 100 | – | EC50 [17]: 205 nM
N#Cc1ccc(Nc2nccc(Cc3c(F)cccc3F)n2)cc1 | > 155000 | 306 | 1250 | 112 | 83 | 0.5 | > 77600 | 68.2 | 60.2 | 225 | 136 | 120 | 671 | 500 | 7470 | 6 | 450 | –
CC(c1cc(=O)[nH]c(Nc2ccc(C#N)cc2)n1)c1c(F)cccc1F (stereo not given) | > 312 | 149 | 438 | – | 12 | 9.1 | > 2840 | 56.8 | 88 | 653 | 6 | 10 | – | 347 | 12300 | 28 | 72 | –
Cc1c(C(C)c2c(F)cccc2F)nc(Nc2ccc(C#N)cc2)[nH]c1=O (stereo not given) | 367 | 172 | 3500 | 2500 | 312 | 2.9 | 1060 | 61.1 | 45.6 | 230 | 21 | 16 | 1000 | 125 | 1400 | 0.4 | 79 | –
O=C1Nc2ccc(Cl)cc2[C@@](C#CC2CC2)(C(F)(F)F)O1 [EFAVIRENZ] | – | – | – | – | – | 3.17 | 3170 | 343 | 10.1 | – | – | – | – | – | – | – | – | EC50 [17]: 634 nM
